Experimental data as given in ChEMBL document CHEMBL1123363, “(5-Amino-1,3-dimethyl-1H-pyrazol-4-yl)(2-fluorophenyl)methanones . A series of novel potential antipsychotic agents” (J Med Chem, 1986).

Tests used:
[1] = molecular target: T1, Adrenergic receptor alpha-1 (Rattus norvegicus, UniProt P15823+P23944+P43140)
T1 sequence (P15823 whole entry): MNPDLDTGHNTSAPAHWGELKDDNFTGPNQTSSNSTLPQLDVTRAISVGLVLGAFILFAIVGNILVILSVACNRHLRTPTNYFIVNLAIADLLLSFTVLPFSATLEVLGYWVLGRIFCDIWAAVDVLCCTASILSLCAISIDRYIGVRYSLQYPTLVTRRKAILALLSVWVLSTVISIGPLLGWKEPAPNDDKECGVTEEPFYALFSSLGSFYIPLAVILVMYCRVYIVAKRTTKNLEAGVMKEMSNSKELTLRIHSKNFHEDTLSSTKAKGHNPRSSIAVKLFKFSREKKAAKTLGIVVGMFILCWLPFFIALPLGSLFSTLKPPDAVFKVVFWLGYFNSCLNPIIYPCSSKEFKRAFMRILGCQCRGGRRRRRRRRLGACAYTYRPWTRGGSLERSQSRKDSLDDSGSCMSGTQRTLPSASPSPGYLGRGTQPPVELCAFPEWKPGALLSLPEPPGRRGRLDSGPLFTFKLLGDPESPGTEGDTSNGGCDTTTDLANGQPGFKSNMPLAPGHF
T1 sequence (P23944 whole entry): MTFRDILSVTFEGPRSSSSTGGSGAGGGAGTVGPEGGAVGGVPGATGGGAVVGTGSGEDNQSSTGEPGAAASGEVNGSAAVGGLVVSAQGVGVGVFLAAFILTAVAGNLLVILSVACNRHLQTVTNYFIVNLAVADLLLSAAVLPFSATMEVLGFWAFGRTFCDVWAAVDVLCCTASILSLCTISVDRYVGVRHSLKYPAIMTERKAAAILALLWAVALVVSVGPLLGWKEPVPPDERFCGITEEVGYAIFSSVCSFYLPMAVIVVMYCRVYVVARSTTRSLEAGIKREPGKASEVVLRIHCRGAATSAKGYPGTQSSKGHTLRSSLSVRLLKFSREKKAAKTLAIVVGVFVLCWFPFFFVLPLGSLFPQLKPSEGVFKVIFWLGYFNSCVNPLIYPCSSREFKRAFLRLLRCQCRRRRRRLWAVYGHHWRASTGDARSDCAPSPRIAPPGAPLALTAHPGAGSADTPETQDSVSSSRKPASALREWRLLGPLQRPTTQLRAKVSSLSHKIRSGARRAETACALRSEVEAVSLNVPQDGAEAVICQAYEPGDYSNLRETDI
T1 sequence (P43140 whole entry): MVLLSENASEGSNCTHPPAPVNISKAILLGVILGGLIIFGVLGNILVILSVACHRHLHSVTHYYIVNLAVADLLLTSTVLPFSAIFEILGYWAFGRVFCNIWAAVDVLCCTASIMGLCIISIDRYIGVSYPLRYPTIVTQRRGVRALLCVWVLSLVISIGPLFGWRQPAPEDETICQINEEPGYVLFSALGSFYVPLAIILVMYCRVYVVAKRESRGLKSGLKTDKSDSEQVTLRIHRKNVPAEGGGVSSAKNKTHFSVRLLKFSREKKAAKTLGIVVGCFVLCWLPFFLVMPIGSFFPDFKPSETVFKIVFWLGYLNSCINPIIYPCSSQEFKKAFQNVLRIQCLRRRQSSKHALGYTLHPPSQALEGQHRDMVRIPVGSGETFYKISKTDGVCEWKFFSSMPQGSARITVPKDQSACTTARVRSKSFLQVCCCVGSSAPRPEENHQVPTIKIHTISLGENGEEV

Rattus norvegicus = assay: Compound was tested for its effect on Dopamine turnover in rat at dose of 64 mg/kg ip; type: functional; conditions: route intraperitoneal
In short: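 Rats were given compound or vehicle ip 30 min before α-methyl-p-tyrosine (250 mg/kg ip) and killed 4 h later. Brain NE and DA were measured spectrofluorometrically, with at least five determinations per value, and expressed as % of vehicle-treated levels ± SEM.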

[2] = Inhibition of sidman avoidance in rats after peroral administration
[3] = molecular target: Serotonin 1 (5-HT1) receptor (Rattus norvegicus, UniProt P28564+P30940+P19327+P28565); assay: Binding affinity against the serotonin-1 receptor using [3H]- 5-HT; type: protein assay
In short: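 Serotonin-1 binding in rat cortex membranes (male Long-Evans, 150–250 g) with [3H]-5-HT at 2.0 nM final. (+)-Butaclamol at 1 μM final was the reference. IC50 from four or five concentrations by nonlinear curve fit.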

IC50 [1] [µM]	ED50 [2] [mg/kg]	IC50 [3] [µM]	SMILES	Control (Rattus norvegicus) [%]
> 10	21.3	–	Cc1nn(C)c(NC(=O)CNCCCN2CCCCC2C)c1C(=O)c1ccccc1F (stereo not given)	96.6
> 10	–	–	Cc1nn(C)c(N)c1C(=O)c1ccccc1F	–
–	–	> 10	CCN(CC)CC(=O)Nc1c(C(=O)c2ccccc2F)c(C)nn1C	–
